Measurements published in ChEMBL document CHEMBL1123135, “Substituent effects on the bioactivation of 2-(N-hydroxyacetamido)fluorenes by N-arylhydroxamic acid N,O-acyltransferase” (J Med Chem, 1985).

What was measured:
[1] = system: Hamster; assay: Rate of methylthio adduct formation catalyzed by partially purified hamster hepatic enzyme per mg protein per 10 min; assay type: ADME; conditions: cricetinae, in vitro
Outline: (§1)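 Hamster liver 105000g cytosol AHAT was taken as the 35–50% ammonium sulfate fraction (2–3-fold purified). Incubation (1.0 mL, pH 6.8 sodium phosphate) held 0.8 μmol NAD⁺, 10 μmol N-acetyl-L-[¹⁴C-CH₃]methionine, 1 mg enzyme and 1 μmol hydroxamic acid, for 10 min at 37 °C in air. Ether wash and 90 °C/45 min heating were followed by benzene–alkane extraction and scintillation counting. Heat-denatured enzyme blanks were subtracted; N = 3.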

[2] = Observed log rate of methylthio adduct formation; assay type: ADME; outline: as §1

SMILES | Rate [1] [nmol/mg/10 min] | Log rate [2]
CC(=O)N(O)c1ccc2c(c1)Cc1ccccc1-2 | 7.5 | 0.87
CCCCOc1ccc2c(c1)Cc1cc(N(O)C(C)=O)ccc1-2 | 0 | 
CC(=O)c1ccc2c(c1)Cc1cc(N(O)C(C)=O)ccc1-2 | 61 | 1.79
CC(=O)N(O)c1ccc2c(c1)Cc1cc(F)ccc1-2 | 15.2 | 1.18
CC(=O)N(O)c1ccc2c(c1)Cc1cc(I)ccc1-2 | 2.4 | 0.37
CC(=O)N(O)c1ccc2c(c1)Cc1cc(Br)ccc1-2 | 10.5 | 1.02
COc1ccc2c(c1)Cc1cc(N(O)C(C)=O)ccc1-2 | 1.2 | 0.09
CC(=O)N(O)c1ccc2c(c1)Cc1cc(C#N)ccc1-2 | 24.9 | 1.4
